# Measured values published in ChEMBL document CHEMBL1147825, “2H-benzimidazole 1,3-dioxide derivatives: a new family of water-soluble anti-trypanosomatid agents” (J Med Chem, 2006).
# Activity calls are given as the source filed them. The calls are words filed in the database; no cut-off is given here.
# System: Leishmania amazonensis
# Assay: Leishmanicidal activity against Leishmania amazonensis promastigote form at 100 ug/mL
# Type: functional
# Conditions: not given
# Summary of the method: (§1)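 Promastigotes grown at 28°C in Schneider's medium with 20% FCS, seeded at 10^7 parasites/mL; compound dissolved in minimal DMSO or Tween 80 and diluted in Schneider's medium to a final 100 µg/mL. After 72 h at 28°C, parasites examined by inverted microscopy and compared with compound-free control.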
row,SMILES,Activity
1,CC1(C)[N+]([O-])=c2ccc(/C=N/O)cc2=[N+]1[O-],100%
2,Cc1ccc2c(c1)[n+]([O-])c(C)n2O,inactive
3,N=C(N)c1ccc(OCCCCCOc2ccc(C(=N)N)cc2)cc1 [PENTAMIDINE],100%
4,CCOC(=O)c1ccc2[nH]c(C(=O)OCC)[n+]([O-])c2c1,inactive
5,COc1ccc2c(c1)=[N+]([O-])C(C)(C)[N+]=2[O-],70%
6,CCOC(=O)c1[nH]c2ccc([N+](=O)[O-])cc2[n+]1[O-],inactive
7,CC1(C)[N+]([O-])=c2ccccc2=[N+]1[O-],100%
8,Cc1ccc2c(c1)=[N+]([O-])C(C)(C)[N+]=2[O-],70%
9,CC1(C)[N+]([O-])=c2ccc(C3OCCO3)cc2=[N+]1[O-],100%
10,COc1ccc2c(c1)[n+]([O-])c(C)n2O,inactive
11,Cc1n(O)c2ccccc2[n+]1[O-],inactive

# System: Leishmania infantum
# Assay: Leishmanicidal activity against Leishmania infantum promastigote form at 100 ug/mL
# Type: functional
# Conditions: not given
# Summary of the method: as §1
row,SMILES,Activity
1,CC1(C)[N+]([O-])=c2ccc(/C=N/O)cc2=[N+]1[O-],100%
2,Cc1ccc2c(c1)[n+]([O-])c(C)n2O,inactive
3,N=C(N)c1ccc(OCCCCCOc2ccc(C(=N)N)cc2)cc1 [PENTAMIDINE],100%
4,CCOC(=O)c1ccc2[nH]c(C(=O)OCC)[n+]([O-])c2c1,inactive
5,COc1ccc2c(c1)=[N+]([O-])C(C)(C)[N+]=2[O-],inactive
6,CCOC(=O)c1[nH]c2ccc([N+](=O)[O-])cc2[n+]1[O-],inactive
7,CC1(C)[N+]([O-])=c2ccccc2=[N+]1[O-],100%
8,Cc1ccc2c(c1)=[N+]([O-])C(C)(C)[N+]=2[O-],70%
9,CC1(C)[N+]([O-])=c2ccc(C3OCCO3)cc2=[N+]1[O-],100%
10,COc1ccc2c(c1)[n+]([O-])c(C)n2O,inactive
11,Cc1n(O)c2ccccc2[n+]1[O-],inactive

# System: Leishmania braziliensis
# Assay: Leishmanicidal activity against Leishmania braziliensis promastigote form at 100 ug/mL
# Type: functional
# Conditions: not given
# Summary of the method: as §1
row,SMILES,Activity
1,CC1(C)[N+]([O-])=c2ccc(/C=N/O)cc2=[N+]1[O-],100%
2,Cc1ccc2c(c1)[n+]([O-])c(C)n2O,inactive
3,N=C(N)c1ccc(OCCCCCOc2ccc(C(=N)N)cc2)cc1 [PENTAMIDINE],100%
4,CCOC(=O)c1ccc2[nH]c(C(=O)OCC)[n+]([O-])c2c1,inactive
5,COc1ccc2c(c1)=[N+]([O-])C(C)(C)[N+]=2[O-],70%
6,CCOC(=O)c1[nH]c2ccc([N+](=O)[O-])cc2[n+]1[O-],inactive
7,CC1(C)[N+]([O-])=c2ccccc2=[N+]1[O-],100%
8,Cc1ccc2c(c1)=[N+]([O-])C(C)(C)[N+]=2[O-],70%
9,CC1(C)[N+]([O-])=c2ccc(C3OCCO3)cc2=[N+]1[O-],100%
10,COc1ccc2c(c1)[n+]([O-])c(C)n2O,inactive
11,Cc1n(O)c2ccccc2[n+]1[O-],70%

# System: J774
# Assay: Cytotoxicity against mouse J774 macrophage at 400 uM
# Type: functional
# Conditions: not given
# Summary of the method: (§2)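 J774 macrophages in RPMI 1640 with 20% heat-inactivated FCS, attached 24 h at 37°C in 5% CO2, then exposed to compound for 48 h. Washed, MTT 0.4 mg/mL 60 min at 37°C, formazan dissolved in DMSO, OD595 read. Each concentration in triplicate with six growth controls; %cytotoxicity corrected for compound-in-medium and medium-only blanks.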
row,SMILES,Activity
1,CC1(C)[N+]([O-])=c2ccc(/C=C/c3ccccc3)cc2=[N+]1[O-],Toxic
2,CC1(C)[N+]([O-])=c2ccc(/C=N/O)cc2=[N+]1[O-],Not toxic
3,CC1(C)[N+]([O-])=c2ccc(Br)cc2=[N+]1[O-],Toxic
4,COc1ccc2c(c1)=[N+]([O-])C(C)(C)[N+]=2[O-],Toxic
5,CC1(C)[N+]([O-])=c2ccccc2=[N+]1[O-],Toxic
6,Cc1ccc2c(c1)=[N+]([O-])C(C)(C)[N+]=2[O-],Toxic
7,CC1(C)[N+]([O-])=c2ccc(C3OCCO3)cc2=[N+]1[O-],50%

# System: J774
# Assay: Cytotoxicity against mouse J774 macrophage at 40 uM
# Type: functional
# Conditions: not given
# Summary of the method: as §2
row,SMILES,Activity
1,CC1(C)[N+]([O-])=c2ccc(/C=C/c3ccccc3)cc2=[N+]1[O-],< 50%
2,CC1(C)[N+]([O-])=c2ccc(/C=N/O)cc2=[N+]1[O-],Not toxic
3,CC1(C)[N+]([O-])=c2ccc(Br)cc2=[N+]1[O-],< 50%
4,COc1ccc2c(c1)=[N+]([O-])C(C)(C)[N+]=2[O-],< 50%
5,CC1(C)[N+]([O-])=c2ccccc2=[N+]1[O-],< 50%
6,Cc1ccc2c(c1)=[N+]([O-])C(C)(C)[N+]=2[O-],< 50%

# System: J774
# Assay: Cytotoxicity against mouse J774 macrophage at 4 uM
# Type: functional, cell-based
# Conditions: not given
# Summary of the method: as §2
row,SMILES,Activity
1,CC1(C)[N+]([O-])=c2ccc(/C=N/O)cc2=[N+]1[O-],Not toxic

# System: Trypanosoma cruzi
# Assay: Activity against Trypanosoma cruzi in BALB/c mouse at 30 mg/kg/day after 60 days
# Type: functional, organism-based
# Conditions: not given
# Summary of the method: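 Male BALB/c mice (30 days old, 25-30 g) infected i.p. with 10^3 blood trypomastigotes; oral dosing began 10 days post-infection, 30 mg/kg/day as aqueous PBS solution for 10 days; groups of eight, PBS control group of 10. Mortality recorded daily, parasitemia weekly; anti-T. cruzi antibodies measured serologically (absorbance) at 30 and 60 days post-infection, groups compared by Wilcoxon test.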
row,SMILES,Activity
1,CC1(C)[N+]([O-])=c2ccc(/C=N/O)cc2=[N+]1[O-],Active
2,CC1(C)[N+]([O-])=c2ccc(C3OCCO3)cc2=[N+]1[O-],Active

# System: Trypanosoma cruzi
# Assay: Antitrypanosomatid activity against Trypanosoma cruzi Tulahuen 2 epimastigote form at 25 uM
# Type: functional
# Conditions: read-out: GI
# Summary of the method: (§3)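 Tulahuen 2 epimastigotes in BHI-tryptose plus 5% FCS at 28°C, inoculated at 1×10^6 cells/mL with compound (25 or 100 µM) from DMSO stock, final DMSO ≤0.4%. Growth over 5 days followed by A600; %GI computed from day-0 and day-5 absorbances of treated vs compound-free control cultures; mean of three experiments.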
row,SMILES,inhibition of growth at 25 µM [%]
1,CCOC(=O)COn1c(C)[n+]([O-])c2cc(/C=C/c3ccccc3)ccc21,8
2,CC1(C)[N+]([O-])=c2ccc(/C=C/c3ccccc3)cc2=[N+]1[O-],100
3,CC1(C)[N+]([O-])=c2ccc(/C=N/O)cc2=[N+]1[O-],72
4,Cc1ccc2c(c1)[n+]([O-])c(C)n2O,0
5,CC1(C)[N+]([O-])=c2ccc(Br)cc2=[N+]1[O-],77
6,COc1ccc2c(c1)=[N+]([O-])C(C)(C)[N+]=2[O-],52
7,CC1(C)[N+]([O-])=c2ccccc2=[N+]1[O-],87
8,Cc1ccc2c(c1)=[N+]([O-])C(C)(C)[N+]=2[O-],85
9,CC1(C)[N+]([O-])=c2ccc(C3OCCO3)cc2=[N+]1[O-],59
10,COc1ccc2c(c1)[n+]([O-])c(C)n2O,0
11,Cc1n(O)c2ccccc2[n+]1[O-],0

# System: Trypanosoma cruzi
# Assay: Antitrypanosomatid activity against Trypanosoma cruzi Tulahuen 2 epimastigote form at 100 uM
# Type: functional
# Conditions: read-out: GI
# Summary of the method: as §3
row,SMILES,inhibition of growth at 100 µM [%]
1,CCOC(=O)COn1c(C)[n+]([O-])c2cc(/C=C/c3ccccc3)ccc21,11
2,Cc1ccc2c(c1)[n+]([O-])c(C)n2O,0
3,COc1ccc2c(c1)[n+]([O-])c(C)n2O,24
4,Cc1n(O)c2ccccc2[n+]1[O-],0

# System: Trypanosoma cruzi
# Assay: Antitrypanosomatid activity against Trypanosoma cruzi Tulahuen 2 epimastigote form
# Type: functional, organism-based
# Conditions: not given
# Summary of the method: (§4)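 Epimastigotes grown at 28°C in BHI-tryptose with 5% fetal calf serum; 5-day stationary-phase cells inoculated at 1×10^6 cells/mL with compound added from DMSO stock (final DMSO ≤0.4%; control contains 0.4% DMSO). Growth followed by A600; at day 5 absorbance related to control across increasing concentrations; IC50 taken as concentration reducing absorbance ratio to 50%.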
row,IC50 [µM],SMILES
1,3.4,CC1(C)[N+]([O-])=c2ccc(/C=C/c3ccccc3)cc2=[N+]1[O-]
2,12.5,CC1(C)[N+]([O-])=c2ccc(/C=N/O)cc2=[N+]1[O-]
3,8.3,CC1(C)[N+]([O-])=c2ccc(Br)cc2=[N+]1[O-]
4,28.5,COc1ccc2c(c1)=[N+]([O-])C(C)(C)[N+]=2[O-]
5,4.3,CC1(C)[N+]([O-])=c2ccccc2=[N+]1[O-]
6,5.1,Cc1ccc2c(c1)=[N+]([O-])C(C)(C)[N+]=2[O-]
7,22.7,CC1(C)[N+]([O-])=c2ccc(C3OCCO3)cc2=[N+]1[O-]

# System: Trypanosoma cruzi
# Assay: Antitrypanosomatid activity against Trypanosoma cruzi CL Brener epimastigote form
# Type: functional, organism-based
# Conditions: not given
# Summary of the method: as §4
row,IC50 [µM],SMILES
1,6,CC1(C)[N+]([O-])=c2ccc(/C=C/c3ccccc3)cc2=[N+]1[O-]
2,14.5,CC1(C)[N+]([O-])=c2ccc(/C=N/O)cc2=[N+]1[O-]
3,12,CC1(C)[N+]([O-])=c2ccc(Br)cc2=[N+]1[O-]
4,25,COc1ccc2c(c1)=[N+]([O-])C(C)(C)[N+]=2[O-]
5,9,CC1(C)[N+]([O-])=c2ccccc2=[N+]1[O-]
6,13.5,Cc1ccc2c(c1)=[N+]([O-])C(C)(C)[N+]=2[O-]
7,20,CC1(C)[N+]([O-])=c2ccc(C3OCCO3)cc2=[N+]1[O-]

# System: Trypanosoma cruzi
# Assay: Antitrypanosomatid activity against Trypanosoma cruzi Y epimastigote form
# Type: functional, organism-based
# Conditions: not given
# Summary of the method: as §4
row,IC50 [µM],SMILES
1,5,CC1(C)[N+]([O-])=c2ccc(/C=C/c3ccccc3)cc2=[N+]1[O-]
2,11.8,CC1(C)[N+]([O-])=c2ccc(/C=N/O)cc2=[N+]1[O-]
3,13.8,CC1(C)[N+]([O-])=c2ccc(Br)cc2=[N+]1[O-]
4,17,COc1ccc2c(c1)=[N+]([O-])C(C)(C)[N+]=2[O-]
5,14,CC1(C)[N+]([O-])=c2ccccc2=[N+]1[O-]
6,13,Cc1ccc2c(c1)=[N+]([O-])C(C)(C)[N+]=2[O-]
7,14,CC1(C)[N+]([O-])=c2ccc(C3OCCO3)cc2=[N+]1[O-]

# System: Trypanosoma cruzi
# Assay: Trypanocidal activity against Trypanosoma cruzi CL Brener trypomastigote form in mouse blood at 250 ug/mL
# Type: functional
# Conditions: not given
# Summary of the method: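 Trypomastigotes taken from infected mouse blood; compound in DMSO diluted with PBS to 250 µg/mL, mixed with blood containing 10^6 parasites at 90/10 ratio, incubated 24 h at 4°C. Parasites counted by the Brener method under microscope; gentian violet positive and PBS negative controls.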
row,SMILES,Activity [%]
1,CC1(C)[N+]([O-])=c2ccc(/C=N/O)cc2=[N+]1[O-],21
2,Cc1ccc2c(c1)[n+]([O-])c(C)n2O,0
3,CCOC(=O)c1ccc2[nH]c(C(=O)OCC)[n+]([O-])c2c1,50
4,COc1ccc2c(c1)=[N+]([O-])C(C)(C)[N+]=2[O-],34
5,CCOC(=O)c1[nH]c2ccc([N+](=O)[O-])cc2[n+]1[O-],0
6,CC1(C)[N+]([O-])=c2ccccc2=[N+]1[O-],10
7,Cc1ccc2c(c1)=[N+]([O-])C(C)(C)[N+]=2[O-],0
8,CC1(C)[N+]([O-])=c2ccc(C3OCCO3)cc2=[N+]1[O-],28
9,COc1ccc2c(c1)[n+]([O-])c(C)n2O,23
10,Cc1n(O)c2ccccc2[n+]1[O-],0
